Data from publication PMC3063522 (Journal of agricultural and food chemistry, 2011).
≈ marks a conversion by molar mass, not a printed value. Entries after “also recorded” stand apart in the source; their conditions may differ.

Columns and labels:
Cytotoxicity [1] = format: cell-based; details: human, SK-MEL malignant melanoma cells
Summary of the method: (§1)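 Anti-proliferative assay run alongside four human tumour lines (SK-MEL, KB, BT-549, SK-OV-3) and two noncancerous kidney lines (Vero, LLC-PK11). Doxorubicin served as the positive control.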

Cytotoxicity [2] = format: cell-based; details: human, KB oral epidermal carcinoma cells
Summary of the method: as §1

Cytotoxicity [3] = format: cell-based; details: human, BT-549 breast ductal carcinoma cells
Summary of the method: as §1

Cytotoxicity [4] = format: cell-based; details: human, SK-OV-3 ovary carcinoma cells
Summary of the method: as §1

Cytotoxicity [5] = format: cell-based; details: African green monkey, Vero kidney fibroblasts
Summary of the method: as §1

Cytotoxicity [6] = format: cell-based; details: pig, LLC-PK11 kidney epithelial cells
Summary of the method: as §1

[7] = Cytotoxicity towards HL-60 cells in the antioxidant assay; format: cell-based; details: human, HL-60 promyelocytic leukemia cells
[8] = Cytotoxicity to RAW 264.7 cells in the iNOS assay; format: cell-based, mouse; details: mouse, RAW 264.7 macrophages
RAW 264.7 cells = assay: Cytotoxicity to RAW 264.7 cells in the iNOS assay; format: cell-based, mouse; details: RAW 264.7 cells, same assay
Phomopsis viticola = assay: Antifungal broth dilution microbioassay, Phomopsis viticola; format: cell-based; details: at the highest concentrations, Figure 2D
Summary of the method: (§2)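 Broth microdilution adapted from the NCCLS M27-A yeast method for conidia-forming filamentous plant-pathogenic fungi. The commercial fungicide captan served as the internal standard in every assay. Means were compared by SAS analysis of variance with Fisher's protected LSD. For P. viticola and P. obscurans, activity was read at 120 and 144 h of incubation.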

Botrytis cinerea = assay: Antifungal broth dilution microbioassay, Botrytis cinerea; format: cell-based
Summary of the method: as §2

mosquito larvae = assay: Mosquito larvae toxicity bioassay; format: in vivo; details: Figure 4
Summary of the method: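 Larval toxicity bioassay, run in triplicate. Controls were untreated, DMSO-acetone carrier, and permethrin as the positive control.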

[9] = homologous standards for the HPLC regression; cited from earlier work
Phomopsis obscurans = assay: Antifungal broth dilution microbioassay, Phomopsis obscurans; format: cell-based; details: 120 and 144 h (from 120 to 144 h)
Summary of the method: as §2

Row | Compound | IC50 (Cytotoxicity [1]) | IC50 (Cytotoxicity [2]) | IC50 (Cytotoxicity [3]) | IC50 (Cytotoxicity [4]) | IC50 (Cytotoxicity [5]) | IC50 (Cytotoxicity [6]) | IC50 [7] | IC50 [8] | Inhibition of iNOS activity (NO production) in RAW 264.7 cells IC50 Cytotoxicity (RAW 264.7 cells) | Antifungal activity against P. viticola (Phomopsis viticola) | Growth inhibition of B. cinerea (Botrytis cinerea; 48 h) | Growth inhibition of B. cinerea (Botrytis cinerea; 72 h) | Toxicity to mosquito larvae (mosquito larvae) | log P (known constants of standards) [9] | Antifungal activity against P. obscurans (Phomopsis obscurans)
1 | Oc1ccc(/C=C/c2cc(O)cc(O)c2)cc1 [Compound 24, resveratrol, reference compound] | > 25 µg/mL | > 25 µg/mL | > 25 µg/mL | > 25 µg/mL | > 25 µg/mL | > 25 µg/mL | 8 µg/mL (≈ 35 µM) | > 25 µg/mL | no cytotoxicity | essentially inactive | minimal activity | no activity | significantly lower toxicity |  | 
2 | CCCc1ccccc1 [propylbenzene] |  |  |  |  |  |  |  |  |  |  |  |  |  | 3.69 | 
3 | CC(C)=CCc1c(O)cc(/C=C/c2ccc(O)cc2)cc1O [Compound 2, arachidin-2] | 20 µg/mL (≈ 67.5 µM) | 22.5 µg/mL (≈ 75.9 µM) | 7.5 µg/mL (≈ 25.3 µM) | > 25 µg/mL | 13.5 µg/mL (≈ 45.6 µM) | 13.5 µg/mL (≈ 45.6 µM) | 16 µg/mL (≈ 54 µM) | > 25 µg/mL | no cytotoxicity |  |  |  |  |  | did not exhibit any activity
4 | CC(C)/C=C/c1c(O)cc(/C=C/c2ccc(O)cc2)cc1O [Compound 3, arachidin-3] | > 25 µg/mL | > 25 µg/mL | > 25 µg/mL | > 25 µg/mL | > 25 µg/mL | > 25 µg/mL | > 25 µg/mL | > 25 µg/mL | no cytotoxicity |  |  |  |  |  | did not exhibit any activity
5 | COc1cc(/C=C/c2ccc(O)cc2)cc(OC)c1 [Compound 21, pterostilbene] | > 25 µg/mL | > 25 µg/mL | > 25 µg/mL | > 25 µg/mL | > 25 µg/mL | > 25 µg/mL | 21 µg/mL (≈ 81.9 µM) | > 25 µg/mL | no cytotoxicity |  |  |  | highest activity; also recorded: somewhat greater activity |  | 
